Test results taken from ChEMBL document CHEMBL1139414, “Conformationally constrained analogues of diacylglycerol. 29. Cells sort diacylglycerol-lactone chemical zip codes to produce diverse and selective biological activities” (J Med Chem, 2008).

target: Protein kinase C alpha type (Mus musculus, UniProt P20444); assay: Displacement of [3H]PDBu form mouse PKCalpha by scintillation counting
Outline: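 Partially purified mouse PKCα; competition with [³H]PDBU. ID50 obtained by fitting a sigmoidal competition curve and converted to Ki = ID50/(1+L/Kd). Pure compounds tested at 6–7 concentrations; crude library compounds at a single 1 μM concentration. Triplicates per concentration, at least three experiments; mean ± SEM.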

Compound | Ki [nM]
COc1ccc(/C=C2\CC(CO)(COC(=O)c3ccc(OC)cc3)OC2=O)cc1 (racemic; form 2) | 332
CCCCCCC(=O)OCC1(CO)C/C(=C/c2ccc(N(C)C)cc2)C(=O)O1 (racemic) | 357
O=C1OC(CO)(COC(=O)C2CCCCC2)C/C1=C/c1ccccc1 (racemic) | 108
CCC(C(=O)OCC1(CO)C/C(=C/c2ccc(OC(F)(F)F)cc2)C(=O)O1)c1ccccc1 (racemic) | 82.7
CC(C)C(=O)OCC1(CO)C/C(=C/c2cc(C(F)(F)F)cc(C(F)(F)F)c2)C(=O)O1 (racemic) | 82.8
CC(C)C(=O)OCC1(CO)C/C(=C/c2ccccc2C(F)(F)F)C(=O)O1 (racemic; form 2) | 158
CCCCC(/C=C1/CC(CO)(COC(=O)C2CCCCC2)OC1=O)CC (racemic) | 123
O=C1OC(CO)(COC(=O)c2ccc([N+](=O)[O-])cc2)C/C1=C\c1ccc([N+](=O)[O-])cc1 (racemic; form 1) | 660
CCCCC(/C=C1/CC(CO)(COC(=O)c2ccc(N(C)C)cc2)OC1=O)CC (racemic; form 1) | 466
CCCCCC/C=C1/CC(CO)(COC(=O)c2c(C(C)C)cc(C(C)C)cc2C(C)C)OC1=O (racemic; form 2) | 126
O=C1OC(CO)(COC(=O)C(c2ccccc2)c2ccccc2)C/C1=C/c1cc(C(F)(F)F)cc(C(F)(F)F)c1 (racemic) | 79.5
CCCCC(/C=C1/CC(CO)(COC(=O)c2ccc([N+](=O)[O-])cc2)OC1=O)CC (racemic; form 1) | 460
COc1ccc(/C=C2/CC(CO)(COC(=O)c3ccc(C(F)(F)F)cc3)OC2=O)cc1 (racemic) | 149
CCCCCCC(=O)OCC1(CO)C/C(=C/C(CC)CCCC)C(=O)O1 (racemic) | 74.5
O=C1OC(CO)(COC(=O)C(c2ccccc2)c2ccccc2)C/C1=C/c1ccc(-c2ccc(C(F)(F)F)cc2)cc1 (racemic) | 111
CN(C)c1ccc(/C=C2/CC(CO)(COC(=O)C3CCCCC3)OC2=O)cc1 (racemic) | 373
O=C1OC(CO)(COC(=O)C2CCCCC2)C/C1=C/C1CCCCC1 (racemic) | 89.4
O=C1OC(CO)(COC(=O)c2ccccc2)C/C1=C/c1ccccc1 (racemic) | 232

Compound | Ki [nM]
O=C1OC(CO)(COC(=O)C(c2ccccc2)c2ccccc2)C/C1=C/c1ccc(OC(F)(F)F)cc1 (racemic) | 97.6
CC(C)c1cc(C(C)C)c(C(=O)OCC2(CO)C/C(=C/c3ccc(N(C)C)cc3)C(=O)O2)c(C(C)C)c1 (racemic) | 660
CCCCC(/C=C1/CC(CO)(COC(=O)C(CC)CCCC)OC1=O)CC (racemic) | 62.7
O=C1OC(CO)(COC(=O)C(c2ccccc2)c2ccccc2)C/C1=C/c1ccc(F)c(Cl)c1 (racemic) | 73
Cc1cc(C)c(C(=O)OCC2(CO)C/C(=C/c3ccc(N(C)C)cc3)C(=O)O2)c(C)c1 (racemic) | 517
COc1ccc(C(=O)OCC2(CO)C/C(=C/c3ccc(C(F)(F)F)cc3)C(=O)O2)cc1 (racemic) | 86.5
O=C1OC(CO)(COC(=O)c2ccc([N+](=O)[O-])cc2)C/C1=C/c1ccccc1 (racemic) | 438
CC(C)c1cc(C(C)C)c(C(=O)OCC2(CO)C/C(=C/C3CCCCC3)C(=O)O2)c(C(C)C)c1 (racemic) | 174
CN(C)c1ccc(C(=O)OCC2(CO)C/C(=C/c3ccc(C(F)(F)F)cc3)C(=O)O2)cc1 (racemic) | 95
CCCCC(CC)C(=O)OCC1(CO)C/C(=C\c2ccc(N(C)C)cc2)C(=O)O1 (racemic; form 2) | 96
CC(C)c1cc(C(C)C)c(C(=O)OCC2(CO)C/C(=C/c3ccc(C(F)(F)F)cc3)C(=O)O2)c(C(C)C)c1 (racemic) | 70
CCCCC(/C=C1/CC(CO)(COC(=O)c2c(C(C)C)cc(C(C)C)cc2C(C)C)OC1=O)CC (racemic) | 187
CCCCCCC(=O)OCC1(CO)C/C(=C/c2ccc([N+](=O)[O-])cc2)C(=O)O1 (racemic) | 93.8
CN(C)c1ccc(/C=C2/CC(CO)(COC(=O)c3ccccc3)OC2=O)cc1 (racemic) | 654
CN(C)c1ccc(/C=C2\CC(CO)(COC(=O)c3ccc([N+](=O)[O-])cc3)OC2=O)cc1 (racemic; form 2) | 1230
Cc1ccc(C(=O)OCC2(CO)C/C(=C/c3ccc(N(C)C)cc3)C(=O)O2)cc1 (racemic) | 406
CCCCCC/C=C1/CC(CO)(COC(=O)c2ccc([N+](=O)[O-])cc2)OC1=O (racemic) | 146
O=C1OC(CO)(COC(=O)c2ccccc2)C/C1=C/c1ccc(C(F)(F)F)cc1 (racemic) | 64.1

Compounds with a lower Ki, results first:

Ki [nM] | Compound
54.5 | CC(C)(C)C(=O)OCC1(CO)C/C(=C/c2ccccc2C(F)(F)F)C(=O)O1 (racemic)
53.9 | CCCCC(CC)C(=O)OCC1(CO)C/C(=C/c2ccc(OC)cc2)C(=O)O1 (racemic)
51.1 | CC(C)(C)CC(=O)OCC1(CO)C/C(=C/c2cc(C(F)(F)F)cc(C(F)(F)F)c2)C(=O)O1 (racemic)
48 | COc1ccc(/C=C2\CC(CO)(COC(=O)c3ccc(N(C)C)cc3)OC2=O)cc1 (racemic; form 1)
47.8 | Cc1ccccc1C(=O)OCC1(CO)C/C(=C/c2ccc(C(F)(F)F)cc2)C(=O)O1 (racemic)
47.6 | CCC(C(=O)OCC1(CO)C/C(=C/c2ccc(Cl)cc2)C(=O)O1)c1ccccc1 (racemic)
41.7 | CCC(C(=O)OCC1(CO)C/C(=C/c2ccc(C(F)(F)F)cc2)C(=O)O1)c1ccccc1 (racemic)
41 | CC(CC(=O)OCC1(CO)C/C(=C/c2cccc(C(F)(F)F)c2)C(=O)O1)CC(C)(C)C (racemic; form 2)
36.3 | CC(C)(C)C(=O)OCC1(CO)C/C(=C/c2ccc(C(F)(F)F)cc2)C(=O)O1 (racemic)
35.4 | CCCCCCC(=O)OCC1(CO)C/C(=C/c2ccc(C(F)(F)F)cc2)C(=O)O1 (racemic)
35 | CCCCC(CC)C(=O)OCC1(CO)C/C(=C/c2ccccc2)C(=O)O1 (racemic)
30.2 | CCC(C(=O)OCC1(CO)C/C(=C/c2cccc(C(F)(F)F)c2)C(=O)O1)c1ccccc1 (racemic)
30.1 | CC(CC(=O)OCC1(CO)C/C(=C/c2cc(C(F)(F)F)cc(C(F)(F)F)c2)C(=O)O1)CC(C)(C)C (racemic)
29.4 | CC(C)(C)C(=O)OCC1(CO)C/C(=C/c2ccc(Cl)cc2)C(=O)O1 (racemic)
28.8 | CC(C)(C)C(=O)OCC1(CO)C/C(=C\c2ccc(Cl)c(F)c2)C(=O)O1 (racemic; form 2)
28.1 | CC(C)(C)C(=O)OCC1(CO)C/C(=C/c2cccc(C(F)(F)F)c2)C(=O)O1 (racemic)
27.4 | CCCCC(CC)C(=O)OCC1(CO)C/C(=C/c2ccc(-c3ccc(C(F)(F)F)cc3)cc2)C(=O)O1 (racemic)
27.3 | CCCC(CCC)C(=O)OCC1(CO)C/C(=C/c2cc(C(F)(F)F)cc(C(F)(F)F)c2)C(=O)O1 (racemic)
26.5 | CC(C)(C)CC(=O)OCC1(CO)C/C(=C/c2ccc(Cl)cc2)C(=O)O1 (racemic)
25.1 | Cc1cc(C)c(C(=O)OCC2(CO)C/C(=C/c3ccc(C(F)(F)F)cc3)C(=O)O2)c(C)c1 (racemic)
24.6 | CC(C)(C)CC(=O)OCC1(CO)C/C(=C/c2ccc(OC(F)(F)F)cc2)C(=O)O1 (racemic)
23.2 | CC(C)(C)CC(=O)OCC1(CO)C/C(=C/c2cccc(C(F)(F)F)c2)C(=O)O1 (racemic)

Ki [nM] | Compound
22.3 | CCC(C(=O)OCC1(CO)C/C(=C/c2ccc(F)c(Br)c2)C(=O)O1)c1ccccc1 (racemic)
21.5 | CCCC(CCC)C(=O)OCC1(CO)C/C(=C\c2ccc(Cl)c(F)c2)C(=O)O1 (racemic; form 2)
20.5 | CC(C)(C)C(=O)OCC1(CO)C/C(=C\c2ccc(F)c(Cl)c2)C(=O)O1 (racemic; form 2)
20.4 | CC(CC(=O)OCC1(CO)C/C(=C/c2ccc(OC(F)(F)F)cc2)C(=O)O1)CC(C)(C)C (racemic)
17.3 | CCCCC(CC)C(=O)OCC1(CO)C/C(=C/c2cc(C(F)(F)F)cc(C(F)(F)F)c2)C(=O)O1 (racemic)
16.8 | CC(CC(=O)OCC1(CO)C/C(=C/c2ccc(F)cc2)C(=O)O1)CC(C)(C)C (racemic)
15.5 | CCCCC(CC)C(=O)OCC1(CO)C/C(=C/c2ccc(C(F)(F)F)cc2)C(=O)O1 (racemic; form 1)
15.1 | CCCCC(CC)C(=O)OCC1(CO)C/C(=C/c2ccc(F)cc2)C(=O)O1 (racemic)
13.3 | CC(CC(=O)OCC1(CO)C/C(=C/c2cccc(C(F)(F)F)c2)C(=O)O1)CC(C)(C)C (racemic; form 1)
12.9 | CCCCC(CC)C(=O)OCC1(CO)C/C(=C\c2ccc(N(C)C)cc2)C(=O)O1 (racemic; form 1)
10.9 | CC(C)(C)C(=O)OCC1(CO)C/C(=C\c2ccc(F)c(Cl)c2)C(=O)O1 (racemic; form 1)
10.7 | CCCC(CCC)C(=O)OCC1(CO)C/C(=C/c2ccc(Br)cc2)C(=O)O1 (racemic)
9.4 | CCCCC(CC)C(=O)OCC1(CO)C/C(=C/c2cccc(C(F)(F)F)c2)C(=O)O1 (racemic)
8 | COc1ccc(/C=C2\CC(CO)(COC(=O)c3c(C(C)C)cc(C(C)C)cc3C(C)C)OC2=O)cc1 (racemic; form 1)
6.1 | CCCCC(CC)C(=O)OCC1(CO)C/C(=C\c2ccc(F)c(Br)c2)C(=O)O1 (racemic; form 1)
5.53 | CCCC(CCC)C(=O)OCC1(CO)C/C(=C\c2ccc(F)cc2)C(=O)O1 (racemic; form 1)
3.7 | COc1ccc(/C=C2\CC(CO)(COC(=O)c3c(C)cc(C)cc3C)OC2=O)cc1 (racemic; form 1)
3.1 | CCCCC(CC)C(=O)OCC1(CO)C/C(=C\c2ccc([N+](=O)[O-])cc2)C(=O)O1 (racemic)
2.66 | CCCC(CCC)C(=O)OCC1(CO)C/C(=C\c2ccc(F)c(Br)c2)C(=O)O1 (racemic; form 2)
2.5 | CCCCCC/C=C1/CC(CO)(COC(=O)c2c(C(C)C)cc(C(C)C)cc2C(C)C)OC1=O (racemic; form 1)
2.07 | CCCCC(CC)C(=O)OCC1(CO)C/C(=C\c2ccc(F)c(Br)c2)C(=O)O1 (racemic; form 2)
